Reference: ChEMBL document CHEMBL1137665, “Antistaphylococcal activity of CG400549, a new experimental FabI inhibitor, compared with that of other agents” (2007)
≈ marks a conversion by molar mass, not a printed value.

Key:
Type in all cases: functional
[1] = tested on: Staphylococcus aureus; assay: Antimicrobial activity against methicillin and vancomycin-resistant Staphylococcus aureus 509 after single-step resistance selection by agar dilution CLSI method
Method in brief: (§1)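 Single-step selection on drug-containing agar across 10 strains (2 MSSA, 8 MRSA, including VRSA and VISA). Colonies arising on confluent background growth were retested by CLSI agar dilution MIC. Resistance was defined as an MIC more than 4× the parent MIC.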

[2] = tested on: Staphylococcus aureus; assay: Antimicrobial activity against methicillin-resistant Staphylococcus aureus 525 by agar dilution CLSI method
Method in brief: (§2)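 CLSI agar dilution MIC against S. aureus clinical isolates. Calcium was added to the medium for daptomycin testing. Vancomycin plates were read after a full 24-h incubation.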

[3] = tested on: Staphylococcus aureus; assay: Antimicrobial activity against panton-valentine leukocidin-positive community-acquired methicillin-resistant Staphylococcus aureus 490 after 22 passages with Linezolid measured after 10 antibiotic-free subculture by multi-step resistance selection technique
Method in brief: (§3)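 Multistep-selected mutants (daily passage at subinhibitory drug levels) then subcultured 10 times daily on antibiotic-free medium; MIC redetermined afterwards and compared with the MIC recorded at the end of selection; clone identity to parent checked by pulsed-field gel electrophoresis.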

[4] = tested on: Staphylococcus aureus; assay: Antimicrobial activity against panton-valentine leukocidin-negative community-acquired methicillin-resistant Staphylococcus aureus 481 after 14 passages with CG400549 measured after 10 antibiotic-free subculture by multi-step resistance selection technique
Method in brief: (§4)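 Mutants from multistep daily serial passage in subinhibitory drug were then subcultured daily 10 times on antibiotic-free medium. MIC was redetermined after these subcultures to assess stability. Clone identity was checked by pulsed-field gel electrophoresis.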

[5] = tested on: Staphylococcus aureus; assay: Antimicrobial activity against methicillin-resistant vancomycin-intermediate Staphylococcus aureus 504 after single-step resistance selection by agar dilution CLSI method; method in brief: as §1
[6] = tested on: Staphylococcus aureus; assay: Antimicrobial activity against vancomycin-resistant Staphylococcus aureus 510 Hershey after 14 passages with CG400549 measured after 10 antibiotic-free subculture by multi-step resistance selection technique; method in brief: as §3
[7] = tested on: Staphylococcus aureus; assay: Antimicrobial activity against panton-valentine leukocidin-negative community-acquired methicillin-resistant Staphylococcus aureus 481 after 37 passages with Linezolid measured after 10 antibiotic-free subculture by multi-step resistance selection technique; method in brief: as §4
[8] = tested on: Staphylococcus aureus; assay: Antimicrobial activity against methicillin-resistant vancomycin-intermediate Staphylococcus aureus 555 after single-step resistance selection by agar dilution CLSI method; method in brief: as §1
[9] = tested on: Staphylococcus aureus; assay: Antimicrobial activity against vancomycin-intermediate Staphylococcus aureus 504 after 14 passages with CG400549 measured after 10 times antibiotic-free subculture by multi-step resistance selection technique; method in brief: as §3
[10] = tested on: Staphylococcus aureus; assay: Antimicrobial activity against methicillin-susceptible Staphylococcus aureus by agar dilution CLSI method; method in brief: as §2
[11] = tested on: Staphylococcus aureus; assay: Antimicrobial activity against vancomycin-resistant Staphylococcus aureus 509 Michigan after 28 passages with Linezolid measured after 10 antibiotic-free subculture by multi-step resistance selection technique; method in brief: as §3
[12] = tested on: Staphylococcus aureus; assay: Antimicrobial activity against methicillin-resistant Staphylococcus aureus by agar dilution CLSI method; method in brief: as §2
[13] = tested on: Staphylococcus aureus; assay: Antimicrobial activity against methicillin-resistant Staphylococcus aureus 525 after single-step resistance selection by agar dilution CLSI method; method in brief: as §1
[14] = tested on: Staphylococcus aureus; assay: Antimicrobial activity against community-acquired vancomycin-intermediate Staphylococcus aureus 504 by agar dilution CLSI method; method in brief: as §2
[15] = tested on: Staphylococcus aureus; assay: Antimicrobial activity against methicillin-resistant Staphylococcus aureus 547 after 21 passages with quinupristin-dalfopristin measured after 10 antibiotic-free subculture by multi-step resistance selection technique; method in brief: as §4
[16] = tested on: Staphylococcus aureus; assay: Antimicrobial activity against methicillin-resistant Staphylococcus aureus 547 after 48 passages with Linezolid measured after 10 antibiotic-free subculture by multi-step resistance selection technique; method in brief: as §4
[17] = tested on: Staphylococcus aureus; assay: Antimicrobial activity against panton-valentine leukocidin-positive community-acquired methicillin-resistant Staphylococcus aureus 490 by agar dilution CLSI method
Method in brief: (§5)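 Agar dilution MIC per CLSI methodology; calcium supplemented for daptomycin testing; vancomycin plates read after a full 24-h incubation.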

[18] = tested on: Staphylococcus aureus; assay: Antimicrobial activity against vancomycin-resistant Staphylococcus aureus 509 Michigan after 18 passages with quinupristin-dalfopristin measured after 10 antibiotic-free subculture by multi-step resistance selection technique; method in brief: as §3
[19] = tested on: Staphylococcus aureus; assay: Antimicrobial activity against vancomycin-intermediate Staphylococcus aureus 555 Hershey by agar dilution CLSI method; method in brief: as §5
[20] = tested on: Staphylococcus aureus; assay: Antimicrobial activity against panton-valentine leukocidin-negative community-acquired methicillin-resistant Staphylococcus aureus 481 by agar dilution CLSI method; method in brief: as §2
[21] = tested on: Staphylococcus aureus; assay: Antimicrobial activity against methicillin-resistant Staphylococcus aureus 490 after single-step resistance selection by agar dilution CLSI method; method in brief: as §1
[22] = tested on: Staphylococcus aureus; assay: Antimicrobial activity against methicillin-susceptible Staphylococcus aureus 540 after 36 passages with Linezolid measured after 10 antibiotic-free subculture by multi-step resistance selection technique; method in brief: as §4
[23] = tested on: Staphylococcus aureus; assay: Antimicrobial activity against methicillin-susceptible Staphylococcus aureus 540 after 24 passages with daptomycin measured after 10 antibiotic-free subculture by multi-step resistance selection technique; method in brief: as §4
[24] = tested on: Staphylococcus aureus; assay: Antimicrobial activity against panton-valentine leukocidin-negative community-acquired methicillin-resistant Staphylococcus aureus 481 after 14 passages by multi-step resistance selection technique
Method in brief: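 Multistep selection by daily serial passage of each strain in subinhibitory drug concentrations for the stated number of passages. Mutant MIC was then determined. Identity of mutants and parents was confirmed by pulsed-field gel electrophoresis.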

[25] = tested on: Staphylococcus aureus; assay: Antimicrobial activity against vancomycin-resistant Staphylococcus aureus 510 Hershey after 18 passages with daptomycin measured after 10 antibiotic-free subculture by multi-step resistance selection technique; method in brief: as §3
[26] = tested on: Staphylococcus aureus; assay: Antimicrobial activity against methicillin-resistant Staphylococcus aureus 547 after 14 passages with CG400549 measured after 10 antibiotic-free subculture by multi-step resistance selection technique; method in brief: as §4
[27] = tested on: Staphylococcus aureus; assay: Antimicrobial activity against methicillin-susceptible Staphylococcus aureus 543 after 18 passages with quinupristin-dalfopristin measured after 10 antibiotic-free subculture by multi-step resistance selection technique; method in brief: as §4
[28] = tested on: Staphylococcus aureus; assay: Antimicrobial activity against methicillin-susceptible Staphylococcus aureus 543 by agar dilution CLSI method; method in brief: as §2
[29] = tested on: Staphylococcus aureus; assay: Antimicrobial activity against panton-valentine leukocidin-positive community-acquired methicillin-resistant Staphylococcus aureus 490 after 23 passages with quinupristin-dalfopristin measured after 10 antibiotic-free subculture by multi-step resistance selection technique; method in brief: as §3
[30] = tested on: Staphylococcus aureus; assay: Antimicrobial activity against vancomycin-intermediate Staphylococcus aureus 504 after 22 passages with Linezolid measured after 10 times antibiotic-free subculture by multi-step resistance selection technique; method in brief: as §3
[31] = tested on: Staphylococcus aureus; assay: Antimicrobial activity against methicillin-resistant Staphylococcus aureus 525 after 16 passages with quinupristin-dalfopristin measured after 10 antibiotic-free subculture by multi-step resistance selection technique; method in brief: as §4
[32] = tested on: Staphylococcus aureus; assay: Antimicrobial activity against methicillin-resistant Staphylococcus aureus 525 after 14 passages with CG400549 measured after 10 antibiotic-free subculture by multi-step resistance selection technique; method in brief: as §4
[33] = tested on: Staphylococcus aureus; assay: Antimicrobial activity against vancomycin-resistant Staphylococcus aureus 509 Michigan after 14 passages with CG400549 measured after 10 antibiotic-free subculture by multi-step resistance selection technique; method in brief: as §3
[34] = tested on: Staphylococcus aureus; assay: Antimicrobial activity against vancomycin-intermediate Staphylococcus aureus 555 Hershey after 20 passages with quinupristin-dalfopristin measured after 10 antibiotic-free subculture by multi-step resistance selection technique; method in brief: as §3
[35] = tested on: Staphylococcus aureus; assay: Antimicrobial activity against panton-valentine leukocidin-negative community-acquired methicillin-resistant Staphylococcus aureus 481 after 16 passages with quinupristin-dalfopristin measured after 10 antibiotic-free subculture by multi-step resistance selection technique; method in brief: as §4
[36] = tested on: Staphylococcus aureus; assay: Antimicrobial activity against methicillin and vancomycin-resistant Staphylococcus aureus 510 after single-step resistance selection by agar dilution CLSI method; method in brief: as §1

SMILES	MIC [1] [µg/mL]	MIC [2] [µg/mL]	MIC [3] [µg/mL]	MIC [4] [µg/mL]	MIC [5] [µg/mL]	MIC [6] [µg/mL]	MIC [7] [µg/mL]	MIC [8] [µg/mL]	MIC [9] [µg/mL]	MIC50 [10] [µg/mL]	MIC90 [10] [µg/mL]	MIC [11] [µg/mL]	MIC50 [12] [µg/mL]	MIC90 [12] [µg/mL]	MIC [13] [µg/mL]	MIC [14] [µg/mL]	MIC [15] [µg/mL]	MIC [16] [µg/mL]	MIC [17] [µg/mL]	MIC [18] [µg/mL]	also measured
Cc1c(N)cccc1Cn1ccc(OCCc2cccs2)cc1=O [CG-400549]	0.125 (≈ 0.367 µM)	0.25 (≈ 0.734 µM)	0.25 (≈ 0.734 µM)	2 (≈ 5.87 µM)	0.125 (≈ 0.367 µM)	4 (≈ 11.7 µM)	0.125 (≈ 0.367 µM)	0.125 (≈ 0.367 µM)	2 (≈ 5.87 µM)	0.25 (≈ 0.734 µM)	0.25 (≈ 0.734 µM)	0.5 (≈ 1.47 µM)	0.25 (≈ 0.734 µM)	0.25 (≈ 0.734 µM)	0.125 (≈ 0.367 µM)	0.25 (≈ 0.734 µM)	0.125 (≈ 0.367 µM)	0.125 (≈ 0.367 µM)	0.25 (≈ 0.734 µM)	1 (≈ 2.94 µM)	MIC [19]: 0.25 µg/mL (≈ 0.734 µM); MIC [20]: 0.25 µg/mL (≈ 0.734 µM); MIC [21]: 0.125 µg/mL (≈ 0.367 µM); MIC [22]: 0.125 µg/mL (≈ 0.367 µM); MIC [23]: 0.125 µg/mL (≈ 0.367 µM); MIC [24]: 2 µg/mL (≈ 5.87 µM); MIC [25]: 0.125 µg/mL (≈ 0.367 µM); MIC [26]: 8 µg/mL (≈ 23.5 µM); MIC [27]: 0.125 µg/mL (≈ 0.367 µM); MIC [28]: 0.125 µg/mL (≈ 0.367 µM); MIC [29]: 0.125 µg/mL (≈ 0.367 µM); MIC [30]: 0.25 µg/mL (≈ 0.734 µM); MIC [31]: 0.125 µg/mL (≈ 0.367 µM); MIC [32]: 4 µg/mL (≈ 11.7 µM); MIC [33]: > 64 µg/mL; MIC [34]: 0.25 µg/mL (≈ 0.734 µM); MIC [35]: 0.25 µg/mL (≈ 0.734 µM); MIC [36]: 0.125 µg/mL (≈ 0.367 µM)
CCCCCCCCCC(=O)N[C@@H](Cc1c[nH]c2ccccc12)C(=O)N[C@H](CC(N)=O)C(=O)N[C@@H](CC(=O)O)C(=O)N[C@@H]1C(=O)NCC(=O)N[C@@H](CCCN)C(=O)N[C@@H](CC(=O)O)C(=O)N[C@H](C)C(=O)N[C@@H](CC(=O)O)C(=O)NCC(=O)N[C@H](CO)C(=O)N[C@@H]([C@H](C)CC(=O)O)C(=O)N[C@@H](CC(=O)c2ccccc2N)C(=O)O[C@@H]1C	0.5 (≈ 0.309 µM)	1 (≈ 0.617 µM)	1 (≈ 0.617 µM)	1 (≈ 0.617 µM)	0.5 (≈ 0.309 µM)	1 (≈ 0.617 µM)	1 (≈ 0.617 µM)	0.5 (≈ 0.309 µM)	1 (≈ 0.617 µM)	1 (≈ 0.617 µM)	1 (≈ 0.617 µM)	2 (≈ 1.23 µM)	0.5 (≈ 0.309 µM)	0.5 (≈ 0.309 µM)	0.5 (≈ 0.309 µM)	4 (≈ 2.47 µM)	1 (≈ 0.617 µM)	2 (≈ 1.23 µM)	1 (≈ 0.617 µM)	1 (≈ 0.617 µM)	MIC [19]: 16 µg/mL (≈ 9.87 µM); MIC [20]: 1 µg/mL (≈ 0.617 µM); MIC [21]: 0.5 µg/mL (≈ 0.309 µM); MIC [22]: 2 µg/mL (≈ 1.23 µM); MIC [23]: 2 µg/mL (≈ 1.23 µM); MIC [24]: 8 µg/mL (≈ 4.94 µM); MIC [25]: 4 µg/mL (≈ 2.47 µM); MIC [26]: 1 µg/mL (≈ 0.617 µM); MIC [27]: 2 µg/mL (≈ 1.23 µM); MIC [28]: 1 µg/mL (≈ 0.617 µM); MIC [29]: 1 µg/mL (≈ 0.617 µM); MIC [30]: 1 µg/mL (≈ 0.617 µM); MIC [31]: 1 µg/mL (≈ 0.617 µM); MIC [32]: 1 µg/mL (≈ 0.617 µM); MIC [33]: 1 µg/mL (≈ 0.617 µM); MIC [34]: 2 µg/mL (≈ 1.23 µM); MIC [35]: 1 µg/mL (≈ 0.617 µM); MIC [36]: 0.5 µg/mL (≈ 0.309 µM)
